In the library only some 3.7% were active in any assay of this set; here they are far more common.
NPY-Y1 PAM-ag: potentiators or agonists of human neuropeptide Y receptor Y1 | 220,000 compounds, 0.37% hits | P25929 | activation, % at 3.6 µM | NPY-Y1 expressing cells, potentiator/agonist activation; in the data active = activation above about 33%, passing the limit was not always enough;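 note: cells stimulated with NPY at EC10 then isoproterenol at EC100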
Target sequence (P25929 whole entry, looked up): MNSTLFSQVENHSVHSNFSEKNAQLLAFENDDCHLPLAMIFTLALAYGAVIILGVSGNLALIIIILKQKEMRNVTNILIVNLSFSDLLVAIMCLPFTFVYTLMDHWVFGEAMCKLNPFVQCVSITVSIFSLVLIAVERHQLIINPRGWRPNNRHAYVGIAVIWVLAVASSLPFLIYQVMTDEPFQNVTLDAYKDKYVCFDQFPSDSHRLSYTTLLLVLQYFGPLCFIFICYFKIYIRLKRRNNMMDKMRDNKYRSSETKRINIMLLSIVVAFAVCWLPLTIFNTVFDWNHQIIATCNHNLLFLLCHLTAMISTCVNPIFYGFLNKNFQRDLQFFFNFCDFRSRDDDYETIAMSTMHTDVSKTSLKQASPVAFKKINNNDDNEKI
NPY2 pot ag: potentiators or agonists of human neuropeptide Y receptor Y2; P49146; cells expressing NPY-Y2, potentiator/agonist read-out; activation, % at 3.6 µM; 220,000 compounds, 0.45% hits; AID 1359; in the data active = activation above about 27%;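 note: cells stimulated with NPY near EC25 plus isoproterenol at EC100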
Target sequence (P49146 whole entry, looked up): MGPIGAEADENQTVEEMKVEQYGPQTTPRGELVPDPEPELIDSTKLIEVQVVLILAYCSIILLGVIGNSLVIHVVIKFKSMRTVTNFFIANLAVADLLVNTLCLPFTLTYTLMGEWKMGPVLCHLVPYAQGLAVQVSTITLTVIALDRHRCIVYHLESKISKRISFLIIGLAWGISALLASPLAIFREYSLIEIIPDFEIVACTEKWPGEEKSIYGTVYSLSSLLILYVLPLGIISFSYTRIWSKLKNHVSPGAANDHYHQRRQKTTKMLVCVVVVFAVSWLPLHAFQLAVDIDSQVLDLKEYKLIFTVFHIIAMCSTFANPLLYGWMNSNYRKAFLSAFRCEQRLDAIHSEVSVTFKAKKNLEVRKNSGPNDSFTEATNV
KCC2 mod: modulators of human KCC2 chloride dependent transport. Q9H2X9. KCC2 cells, thallium flux FluoZin-2 fluorescence. B-score of Tl+ flux slope (higher = more flux/activation; lower = inhibition) at 10 µM. 190,000 compounds, 2.2% hits. AID 1456;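 active = thallium flux slope and its plate-corrected score both differing from the plate sample mean at a set confidence after two filtering rounds, in either direction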;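 note: slope of fluorescence scaled to starting intensity during 10 to 20 s after thallium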
NPY-Y1 antag: blocks the human neuropeptide Y Y1 receptor. P25929. HEK293-CNG Y1 cells, membrane potential fluorescence; NPY at EC95, then isoproterenol. inhibition, % at 3.6 µM. 200,000 compounds, 1% hits. AID 1040;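 active = inhibition above the campaign mean inhibition of all tested compounds plus 3 SD, cut at about 20% in these data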
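Material: HEK293 Y1/CNG channel cell line; also added: NPY (25 nM), isoproterenol (1 µM), Ro 20-1724 (25 µM); doses: one concentration, 3.6 µM, in 0.4% DMSO; schedule: compound incubation 1 h at room temperature, readout 45 min post-stimulation; technique: membrane potential fluorescence; measure: fluorescence ratio normalized to % inhibition between controls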
Furin inhibitor: inhibitors of human furin; 220,000 compounds, 0.061% hits; purified furin, fluorogenic substrate cleavage; inhibition, % at 20 µM or 30 µM; in the data active = inhibition above about 25%
NPY Y2 blocker: blocks the human neuropeptide Y Y2 receptor | AID 793 | inhibition, % at 2.7 µM | NPY-Y2 expressing cells, antagonist mode | 140,000 compounds, 0.99% hits | P49146; in the data active = inhibition above about 17%
KCC2 sec1: KCC2 (human) modulation, secondary assay. HEK293-KCC2, thallium flux, FluoZin2 fluorescence; stronger effect = higher value. AID 1713. normalised thallium flux (F/F0 slope) at 10 µM. 3,700 compounds, 15% hits. shares compounds with KCC2 mod;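 active = thallium flux slope above the same plate's solvent-only control mean plus 3 SD; inconclusive = the two replicate wells disagree; inactive = no significant difference from solvent-only control wells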
KCC2 bumet counter: thallium flux despite bumetanide block in KCC2 cells, secondary assay 3; normalized thallium flux at 10 µM; HEK293-KCC2 + bumetanide/ouabain, thallium flux FluoZin2; stronger effect = higher value; 3,700 compounds, 49% hits; shares compounds with KCC2 mod;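 active = thallium entry rate above the same plate's blocked-transporter control wells by more than 3 SD; inconclusive = the two repeat wells disagree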;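 note: raw slope of fluorescence over initial fluorescence between 10 and 20 s after thallium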
KCC2 secondary2: KCC2 (human) modulation, second secondary assay | 3,700 compounds, 23% hits | normalized thallium flux at 10 µM | HEK293-KCC2, thallium flux FluoZin2 fluorescence; actives lie on both sides; F/F0 rise rate, 10–20 s post-thallium | AID 1715 | shares compounds with KCC2 mod;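 active = thallium flux slope more than 3 SD above or below the plate's solvent-only control mean, mostly below; inconclusive = the two repeat wells disagreed; inactive = no significant shift from solvent-only controls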
HEK293 Tl flux: acts in parental HEK cells, KCC2 counter-screen | HEK293 parental cells, thallium flux FluoZin2, ouabain; baseline-ratio fluorescence slope, 10–20 s after thallium | thallium flux rate (normalised fluorescence) at 10 µM | 3,700 compounds, 46% hits | shares compounds with KCC2 mod;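 active = thallium flux rate significantly above the same plate's solvent-only control wells, beyond their mean plus 3 SD; inconclusive = the two replicate wells gave conflicting results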
KCC2 ouabain: confirmation of human KCC2 modulators with ouabain. shares compounds with KCC2 mod. HEK293-KCC2, thallium flux FluoZin2 fluorescence; bidirectional: low = inhibitor, high = activator. raw Tl+ flux slope (below DMSO = inhibition, above = activation) at 10 µM. 3,700 compounds, 48% hits;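 active = thallium flux slope beyond 3 SD from same-plate DMSO control mean in most replicates, usually higher, sometimes lower; inconclusive = repeat tests gave conflicting results; inactive = no significant difference from controls in most replicates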;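 note: slope of initial-normalized fluorescence between seconds 10 and 20 after thallium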
HEK counter2: acts in parental HEK cells, second KCC2 counter-screen. shares compounds with KCC2 mod. HEK293 parental, thallium flux FluoZin-2 fluorescence slope. thallium flux slope at 10 µM. 3,700 compounds, 33% hits. AID 1718;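 active = thallium flux slope above the same plate's solvent-control mean plus 3 SD in both duplicate wells; inconclusive = duplicate wells that disagreed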;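 note: run without ouabain in cells lacking the KCC2 cotransporter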
Hits are given with their value; . = inactive; ? = inconclusive; / = not tested or not shown.

SMILES	NPY-Y1 PAM-ag	NPY2 pot ag	KCC2 mod	NPY-Y1 antag	Furin inhibitor	NPY Y2 blocker	KCC2 sec1	KCC2 bumet counter	KCC2 secondary2	HEK293 Tl flux	KCC2 ouabain	HEK counter2
O=C(NNC(=S)Nc1cccc(Cl)c1)c1ccccc1OC(F)F	.	.	6.4	.	.	.	.	0.033	.	0.017	0.036	0.012
COc1cccc(-c2c(C#N)c(SC)nc3cc(C)nn23)c1	.	.	.	/	.	/	/	/	/	/	/	/
O=C(NC(=S)Nc1cc(C(F)(F)F)ccc1Cl)c1ccccc1	.	.	.	.	.	.	/	/	/	/	/	/
Cc1onc(C(=O)N2CCN(Cc3ccccc3)CC2)c1[N+](=O)[O-]	.	.	-4.1	.	.	.	.	.	?	.	0.019	.
COC(=O)C1=C(C(=O)OC)[C@@H]2N(Cc3ccccc3)c3ccccc3[C@@]23C[C@@H](C(=O)OC)N(C(C)=O)C3=N1	/	/	-1.1	/	.	/	.	.	.	.	.	.
Cc1cccc(CC2CC(=O)N(c3nc4ccccc4s3)C2=O)c1 (stereo unspecified)	.	.	.	.	.	/	/	/	/	/	/	/
CC(=O)NCC12CC3CC(C1)CC(C(=O)O)(C3)C2	.	.	.	.	.	.	/	/	/	/	/	/
Cc1cccc(NC(=O)c2cccc(N3C(=O)C4C5CCC(C5)C4C3=O)c2)c1C (stereo unspecified)	.	.	6.2	.	.	.	.	.	.	.	.	.
COc1cccc(C(=O)CSc2nnc(CNS(=O)(=O)c3ccc(C)cc3)n2C)c1	.	.	-4.2	.	.	.	.	.	.	.	.	0.011
S=C(Nc1ccccc1)Nc1nc2ccccc2n1CCOc1ccc(Br)cc1	.	.	3.39	.	.	.	.	0.0316	.	0.0101	.	?
Cc1cccc(-n2c(SCc3ccc([N+](=O)[O-])cc3)nnc2-c2c[nH]c3ccccc23)c1	.	.	.	.	.	/	/	/	/	/	/	/
O=C(Nc1ccccn1)c1ccc(COc2ccccc2Cl)o1	.	.	-3.96	.	.	.	.	.	0.0242	.	0.0152	.
COc1ccc(/C=N/NC(=O)c2cccc(NC(C)=O)c2)c(C(=O)O)c1OC	.	.	.	.	.	/	/	/	/	/	/	/
CCn1cc(Br)c(C(=O)NC(=S)Nc2ccc(C(=O)OC)cc2)n1	.	.	6.17	.	.	.	.	0.0181	.	0.0133	.	0.0123
NC(=O)COC(=O)/C=C/c1cccc(Br)c1	.	.	-7.7	.	.	/	.	.	.	.	.	.
COc1ccc(S(=O)(=O)N(CCc2ccccc2)CC(=O)O)cc1Cl	.	.	-3.8	.	.	.	.	?	0.027	.	0.017	.
Cc1cc(O)ccc1Nc1nc2ccccc2nc1Nc1ccc(O)cc1C	.	.	/	.	.	.	/	/	/	/	/	/
COC(=O)c1cc2c(ccn2-c2ccc(F)cc2)n1CC(=O)N1CCN(C(=O)c2ccco2)CC1	.	.	-6.69	.	.	.	?	?	0.0279	0.00953	?	.
CC(C)CN(CC(C)C)CC(O)COc1ccc([N+](=O)[O-])cc1 (stereo unspecified)	.	.	.	.	.	.	/	/	/	/	/	/
Cc1[nH]c2ccccc2c1SCC(=O)N1CCCCC1	.	.	.	.	.	/	/	/	/	/	/	/
COc1ccccc1C(=O)NC1CCCCCCC1	.	.	.	.	.	.	/	/	/	/	/	/
O=S(=O)(Nc1c(S(=O)(=O)c2ccccc2)c2nc3ccccc3nc2n1C1CCCCC1)c1ccccc1	.	.	-4.3	.	.	.	.	.	.	.	?	.
Cc1ccc(C(=O)CSc2nnc(-c3ccco3)n2Cc2ccccc2)cc1	.	.	-3.2	.	.	.	.	.	.	?	0.013	.
Cn1c(-c2ccccc2)c(CCO)c2ccccc21	.	.	.	.	.	.	/	/	/	/	/	/
COc1cc2c(cc1NC(=O)c1ccccc1F)CCCC2	.	.	.	.	.	.	/	/	/	/	/	/
SMILES	NPY-Y1 PAM-ag	NPY2 pot ag	KCC2 mod	NPY-Y1 antag	Furin inhibitor	NPY Y2 blocker	KCC2 sec1	KCC2 bumet counter	KCC2 secondary2	HEK293 Tl flux	KCC2 ouabain	HEK counter2
Cc1ccc(S(=O)(=O)Nc2ccc3nc(N)sc3c2)cc1	.	.	/	.	.	.	/	/	/	/	/	/
O=C(CSc1nnc(-c2ccncc2)o1)N1CCc2ccccc2C1	.	.	.	.	.	/	/	/	/	/	/	/
CC1=CC(C)C(/C=N/N=C(N)N)C(C)C1 (stereo unspecified)	.	.	.	/	.	/	/	/	/	/	/	/
CCOC(=O)C1=NN(C(=O)c2cccc(Br)c2)C(O)(C(C)(C)C)C1 (stereo unspecified)	.	.	107	/	.	/	0.048	0.13	0.052	?	0.099	0.039
N#Cc1nc(Cc2cccc3ccccc23)oc1NCc1ccc(F)cc1	.	.	.	.	.	.	/	/	/	/	/	/
CCN(CC)CCN1C(=O)C(O)=C(C(=O)c2cc3cccc(OC)c3o2)C1c1ccc(F)cc1 (stereo unspecified)	.	.	.	/	.	/	/	/	/	/	/	/
O=C(CCc1ccc(S(=O)(=O)NCc2ccccc2)cc1)NCC1CCCO1 (stereo unspecified)	.	.	.	.	.	.	/	/	/	/	/	/
CCOC(=O)c1ccc2nc(CCC(=O)N[C@H](C(=O)OC)C(C)C)c(=O)n(CC)c2c1	.	.	.	.	.	/	/	/	/	/	/	/
O=C(CSc1nnnn1Cc1ccccc1)c1ccccc1	.	.	-3.2	.	.	.	.	.	.	.	?	.
COc1cc(/C=N/NC(=O)CN(CCc2ccccc2)S(=O)(=O)c2ccc(NC(C)=O)cc2)cc(OC)c1OC	.	.	.	.	.	.	/	/	/	/	/	/
CCOC(=O)c1sc(N(Cc2ccccc2)C(=O)CSc2ncn[nH]2)nc1C	.	.	.	.	.	.	/	/	/	/	/	/
COc1ccc(NC(=O)Nc2nc(C)cc(C)n2)c(OC)c1	.	.	.	/	.	/	/	/	/	/	/	/
Nc1ccc(C(=O)Nc2nc3ccccc3s2)cc1	.	.	-3.62	.	.	.	.	.	.	.	.	.
Nc1c(C(=O)O)sc2nc(-c3ccccc3)cc(-c3ccc(F)cc3)c12	.	.	-5.37	/	.	/	.	0.0122	.	.	0.0121	.

Assay outcomes from PubChem BioAssay.
